# This is a sample that favours compounds with a hit; in the whole collection about 8.7% have one here.
# PostGolgi yeast = growth inhibition of a yeast mutant, post-Golgi transport screen | 98,000 compounds, 0.9% hits | inhibition, % at 10 µM | post-Golgi transport phenotypic cell assay;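 note: yeast cells grown in 1536-well plates; yeast grown about 18 h at 30C before absorbance read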
# Cav3 T inh = blocks human Cav3.2 T-type calcium channel; Cav3.2-expressing cells, Fluo-4 calcium fluorescence FDSS; stronger effect = lower value; 100,000 compounds, 4% hits; O95180; B-score at 10 µM;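 active = single-dose well whose peak fluorescence ratio is a statistical outlier from its plate by either plate-standardised score or position-corrected B-score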
# tolC growth inh = blocks growth of E. coli BW25113 tolC mutant | OD615 | growth inhibition, % at 10 µM (by protocol) | 65,000 compounds, 2.2% hits;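 active = growth inhibition at or above a cutoff equal to the mean over every tested compound plus 3 SD, cut at about 60% in these data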;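 note: growth measured after 20 h incubation at 37 °C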
#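 Assay system: tolC-deleted E. coli BW25113. Medium: kanamycin-containing LB broth (50 µg/mL). Dosing: 10 µM final, single dose. Timing: bacterial growth with compound for 20 h at 37 °C. Detection: A615 absorbance measurement. Read-out basis: growth inhibition in percent.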
# Ecoli WT expand = E. coli BW25113 growth inhibition, expanded screen | OD600 absorbance | growth inhibition, % at 100 µM | 98,000 compounds, 0.15% hits | AID 710;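 active = growth inhibition above about 50% at one test dose, limit read from the data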;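 note: growth measured after 20 h incubation at 37 °C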
# Pyk2 oligo antag = blocks oligomerization of human Pyk2 in cells | 99,000 compounds, 0.83% hits | Q14289 | AID 1347419 | Q293 cells, Pyk2 FERM NanoBiT luminescence; stronger effect = lower value | z-score (the deposit names both 25 µM and 10 µM);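 active = Z-score of -3 or lower, scaled per plate to the spread of control and sample wells; inactive = z-score above -3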;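 note: negative z-score means lost luminescence so less FERM oligomerization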
# PostGolgi ctrl = growth of the yeast control strain, post-Golgi counter-screen; efflux-deficient yeast background strain, growth absorbance A615, 16 h; inhibition, % at 10 µM; 98,000 compounds, 5% hits
# Starred values were filed as active, the others as inactive; x = no result shown. Cut-off read from the data, not from the text of the source, unless noted: active = inhibition above about 30%; inactive = the rest.
SMILES,PostGolgi yeast,Cav3 T inh,tolC growth inh,Ecoli WT expand,Pyk2 oligo antag,PostGolgi ctrl
Cc1ccc(Oc2ccc(-c3nc(N)nc(N)n3)cc2)cc1C,-2,1.5,x,-5,-1.2,50*
COC(=O)Cc1c(O)ccn(Cc2cccc3ccccc23)c1=O,6,-0.001,x,-5,-0.71,4
Cc1snc(SCC(=O)N/N=C(\N)COc2cccc(C(F)(F)F)c2)c1C#N,-7,0.84,x,0,0.56,4
Cc1ccc(N=C(NOCc2ccc(Cl)cc2Cl)c2nonc2N)c(C)c1,-5,-1.1,x,-11,-0.78,27
CCn1c(SCC(=O)Nc2oc(-c3ccccc3)c(-c3ccccc3)c2C#N)nnc1-c1ccncc1,18,-2,x,-5,-1.9,-1
Cc1ccc(OCC(=O)Nc2ccc([N+](=O)[O-])cn2)cc1C,x,0.1,x,x,1.9,x
Cc1nnc(-c2cnn(C)c2N)n1Cc1cccc(Cl)c1,9,0.93,x,-2,1,-1
O=C(c1ccc2nc(N3CCCCC3)sc2c1)N1CCN(Cc2ccc3c(c2)OCO3)CC1,-8,-4*,11,-4,x,4
COc1ccc(C2CNC(=O)C2)cc1OC1CCCC1 (stereo not drawn),x,0.42,10,x,x,x
Cc1ccc(Nc2cc(C)nc(-c3ccccc3O)n2)cc1,-4,0.052,x,10,-0.01,40*
CCc1c(O)nc(SCC(=O)Nc2ccc3c(c2)CCC3)[nH]c1=O,-5,-0.073,-2,-6,0.21,17
CCOc1ccc(NS(=O)(=O)c2cc(OC)ccc2OC)cc1,-8,-0.28,x,-4,-1.4,12
Cc1cc(N2CCOCC2)n2ncc(-c3ccccc3)c2n1,0,-1.7,x,-3,0.44,26
Cc1oc2c(CN(C)C)c(O)ccc2c(=O)c1-c1ccc2ccccc2n1,-6,0.39,-9,6,0.28,35*
O=C(c1ccccc1)N1CCCCC(Sc2nnc3ccccn23)C1=O (stereo not drawn),-2,-3.2,-6,-15,1.3,31*
COc1ccc(N(CC(=O)NCc2cccnc2)S(=O)(=O)c2c(C)nn(C)c2C)cc1,-4,0.49,-18,0,x,37*
O=C(O)c1ccccc1C1=Nc2ccc(O)cc2Oc2cc(O)ccc21,-5,-9.2*,-21,-5,0.49,5
CC(=O)NCCOc1cccc2cccnc12,-8,0.92,x,1,-0.38,16
CC(C)CCNC(=O)NC(=O)CSc1nnc(COc2ccccc2Cl)o1,-1,-4.8*,32,-11,0.69,26
Cc1nn(Cc2cccc(F)c2)c(C)c1NC(=O)c1ccc(COc2ccccc2Cl)cc1,-16,-4.6*,x,-12,-2.1,25
CCOc1ccc2nc(SCC(=O)NC(=O)NCc3ccco3)[nH]c2c1,-3,-3,x,7,0.74,3
O=C1CCCc2ccccc2N1Cc1ccccc1Cl,9,x,x,6,-1,34*
Cc1ccccc1N(CC(=O)NCCSC1CCCCC1)S(=O)(=O)c1ccccc1,1,-6*,x,-17,-1.3,49*
O=C(Nc1ccc(Cn2cccn2)cc1)c1ccc(COc2ccccc2Br)cc1,-8,-3.3,x,-14,0.09,32*
CCC(C)(C)c1nnc(NC(=O)c2ccc([N+](=O)[O-])cc2)s1,0,-0.048,x,-3,1.2,8
SMILES,PostGolgi yeast,Cav3 T inh,tolC growth inh,Ecoli WT expand,Pyk2 oligo antag,PostGolgi ctrl
COC(C)(C)[C@H](O)COc1c2ccoc2cc2oc(=O)ccc12,x,0.78,x,x,x,x
Cc1ccc(C2CC(c3ccccc3OC(F)F)Nc3ncnn32)cc1 (stereo not drawn),-5,-0.096,26,-1,0.5,15
CCN(CC)c1nc2ccccc2nc1C(C#N)C(=O)NCCCOC (stereo not drawn),9,-2.5,25,1,1.3,26
O=C(Nc1ccccc1C(F)(F)F)C1CC(=O)N(c2ccccc2F)C1 (stereo not drawn),-4,1.5,-16,6,-0.32,7
O=[n+]1c2c(n([O-])c3cc(F)c(N4CCCC4)cc31)CCCC2,3,-7.3*,7,3,1,17
CC1CCCC(C)N1CCNC(=O)CCn1nc(-c2ccccc2)ccc1=O (stereo not drawn),20,x,-13,2,x,0
CSc1nsc(SCC(=O)N2CCN(c3ccccc3)CC2)n1,6,-1.5,14,2,0.68,16
COC1=CC(=O)C(O)=C(CCCCCCC/C=C/CCCCCCCC2=C(O)C(=O)C=C(OC)C2=O)C1=O,x,-5.2*,x,x,x,x
OC(c1cccc(OCc2ccccc2)c1)c1nnc(-c2ccccc2)o1 (stereo not drawn),-1,0.22,75*,-10,-0.33,56*
CC1CCN(C(=O)Cn2c(=O)n(Cc3ccc4c(c3)OCO4)c(=O)c3ccccc32)CC1,12,-2.4,14,-9,0.38,9
CCOc1ccccc1NC(=O)c1cc(CC(C)C)oc1C,6,-0.59,75*,6,-0.38,23
O=C(CSc1nc2cc(Cl)ccc2o1)c1cccs1,2,-0.89,41,6,-1.1,3
CCC1CCCCN1S(=O)(=O)c1ccc(C(=O)Nc2nnc(-c3ccccc3Cl)o2)cc1 (stereo not drawn),3,-7.9*,100*,-2,-0.96,24
CCOC(=O)C(C)Sc1nnc(Cc2cc(=O)[nH]c(=O)[nH]2)n1-c1cccc(OC)c1 (stereo not drawn),2,-2.3,-9,7,x,32*
ON=Cc1cccn1-c1ccccc1,30*,0.18,-7,11,-0.29,-1
Cc1c2cnn(-c3ccccc3)c(=O)c2c(C)n1CCCC(=O)N1CCN(c2ncccn2)CC1,-4,5.5*,8,-3,0.58,12
OC(CN1CCN(c2ccccn2)CC1)Cn1c2ccccc2c2ccccc21 (stereo not drawn),3,-2.6,7,-2,0.12,9
Cc1cc(O)c(C(C)C)cc1NC(=O)c1cccc(Cl)c1,-1,-2.3,x,14,-0.45,12
C/C(=C1/SC(N2CCCC2)=NC1=O)c1ccc(Br)cc1,-1,-3.4,25,20,-1.7,33*
COc1ccc2nc(NC(=O)C3CCCN3S(=O)(=O)c3ccc(C)cc3)sc2c1 (stereo not drawn),0,-3.7*,18,-16,-0.66,9
CCOC(=O)COc1ccc(Br)cc1C1NC(=O)NC(C)=C1C(=O)NCc1ccccc1 (stereo not drawn),-16,-0.023,x,1,-0.15,7
COC(=O)[C@@H]1C[C@@]2(O)[C@H](O)[C@H](O)[C@H](O)C[C@H]2N1Cc1ccc(-c2ccccc2)cc1,x,0.006,x,x,x,x
O=C(O)c1cnc(-c2ccccc2)nc1Sc1ccccc1Cl,-13,-6.4*,x,0,-1.1,0
CC(C)CC(=O)Nc1nc(=S)ss1,-6,-5.6*,x,12,1.2,9
CCn1c(N)c(C(=O)NCC2CCCO2)sc1=S (stereo not drawn),4,0.097,-9,-2,-0.28,10
CCOc1cc(/C=C\[N+](=O)[O-])ccc1OCC(=O)Nc1ccccc1C,39*,1.2,x,-1,0.27,7
Cc1ccc(C)c(N2CCN(C(=O)c3ccc4nc(-c5ccco5)c(-c5ccco5)nc4c3)CC2)c1,0,-2.1,x,-9,-1,22
CC(C(=O)NCC1CCCO1)N(C(=O)c1snc(C(N)=O)c1N)c1ccccc1 (stereo not drawn),2,-1,-9,-1,0.31,30*
